Source: PubChem BioAssay
CCR6 antagonist – blocks CCL20-driven beta-arrestin recruitment at human CCR6. P51684. CHO-K1 CCR6 PathHunter beta-arrestin, luminescence, CCL20-stimulated. inhibition, % at 20 µM. hit rate 0.49% among 340,000. AID 493098;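 active = compounds whose inhibition of the agonist-driven luminescence signal at 20 µM reaches about 50%, limit read from the data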;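 note: cells stimulated with CCL20 at 14 nM final; plate controls were DMSO with CCL20 for no effect and DMSO without agonist for full effect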
EBI2 antag – antagonists of human EBI2 receptor | P32249 | EBI2 beta-arrestin recruitment, luminescence, 7a,25-OHC stimulated | inhibition, % at 5 µM | hit rate 0.81% among 360,000 | AID 651636; in the data active = inhibition above about 38%;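 note: enzyme fragment complementation signal reports receptor beta-arrestin coupling in cells; 0% = agonist plus DMSO wells and 100% = wells without agonist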
Target sequence (P32249 whole entry, looked up, the tested form may be a part): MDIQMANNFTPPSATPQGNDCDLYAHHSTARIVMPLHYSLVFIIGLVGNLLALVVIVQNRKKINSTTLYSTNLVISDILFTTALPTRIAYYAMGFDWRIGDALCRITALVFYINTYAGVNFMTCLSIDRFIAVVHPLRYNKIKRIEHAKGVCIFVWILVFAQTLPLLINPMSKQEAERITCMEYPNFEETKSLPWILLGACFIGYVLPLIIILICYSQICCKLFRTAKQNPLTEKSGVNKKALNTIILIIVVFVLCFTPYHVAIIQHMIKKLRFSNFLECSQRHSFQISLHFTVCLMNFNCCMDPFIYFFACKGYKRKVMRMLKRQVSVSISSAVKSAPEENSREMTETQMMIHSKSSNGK
APJ agonist – APJ receptor agonism; CHO-K1 APJ PathHunter beta-arrestin, luminescence; 0% DMSO wells, 100% apelin; activation, % at 20 µM; hit rate 0.11% among 330,000; AID 2520;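 active = activation more than six SD over the plate average, tested at 20 µM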;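 note: 0% = DMSO alone and 100% = apelin-13 at 10 nM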
Target sequence (P35414 whole entry, looked up): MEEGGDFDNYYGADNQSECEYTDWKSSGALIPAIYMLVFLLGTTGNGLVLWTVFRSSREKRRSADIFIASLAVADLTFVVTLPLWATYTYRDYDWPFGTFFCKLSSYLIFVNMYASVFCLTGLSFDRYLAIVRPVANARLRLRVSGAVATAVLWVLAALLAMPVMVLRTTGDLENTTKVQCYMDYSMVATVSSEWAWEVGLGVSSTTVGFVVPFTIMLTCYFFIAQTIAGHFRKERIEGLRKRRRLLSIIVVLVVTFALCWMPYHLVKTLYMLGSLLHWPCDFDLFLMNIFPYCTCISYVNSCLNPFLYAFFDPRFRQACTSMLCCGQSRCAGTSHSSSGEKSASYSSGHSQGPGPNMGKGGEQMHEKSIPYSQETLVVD
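Assay system – PathHunter CHO-K1 APJ (AGTRL-1) beta-arrestin reporter cells · Compound – one dose, 20 µM compound, 1% DMSO · Timing – compound 90 min 25 °C, reagent 1 h · Measured by – luminescence from split beta-galactosidase complementation, Galacton Star/Emerald II substrate · Measure – beta-arrestin recruitment to APJ as agonist activity, luminescent signal · Benchmarks – DMSO vs Apelin-13 10 nM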
APJ antag – blocks the human apelin receptor APJ | CHO-K1 APJ beta-arrestin complementation, luminescence | P35414 | inhibition, % at 20 µM | AID 2521 | hit rate 0.32% among 330,000;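 active = inhibition above about 40% at 20 µM, limit read from the data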;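 note: cells challenged with 10 nM apelin-13 agonist together with compound; plate controls were apelin-13 plus DMSO wells for no effect and DMSO wells lacking apelin-13 for full effect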
CXCR6 inh – blocks human CXCR6 beta-arrestin recruitment; O00574; CHO-K1 PathHunter CXCR6 beta-arrestin, luminescence; inhibition, % at 20 µM; hit rate 0.36% among 360,000; in the data active = inhibition above about 34%, passing the limit was not always enough;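 note: antagonist mode with CXCL16 agonist at 10 nM final; 0% = 10 nM CXCL16 with DMSO and 100% = unstimulated wells without agonist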
EBI2 conf – confirmation of human EBI2 receptor antagonists. shares compounds with EBI2 antag. EBI2 beta-arrestin luminescence, 7a,25-OHC antagonism. inhibition, % at 5 µM. hit rate 29% among 2,400;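 active = inhibition of at least 50%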
EBI2 agonist – EBI2 agonism counter-screen; shares compounds with EBI2 antag; EBI2-expressing cells, agonist mode, luminescence, 60 min; 0% vehicle, 100% 7α,25-dihydroxycholesterol control; activation, % at 5 µM; 2,400 tested, under 10 active; AID 652000;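 active = activation of at least 50%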
bGal counter – beta-galactosidase inhibition counter-screen. hit rate 1% among 2,400. purified beta-galactosidase, luminescent Galacton Star, 15 min. shares compounds with EBI2 antag. inhibition, % at 5 µM. AID 652176;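 active = replicate-average signal at least 3 plate SD below neutral wells, shown as high inhibition, flagging enzyme-inhibiting false positives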;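 note: 0% = DMSO wells with enzyme and 100% = wells lacking enzyme; higher means stronger loss of beta-gal luminescence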
The depositor's hits bear a star; · = no result shown. Most compounds without a hit are left out; they make up all but 1.5% or so of the library.

SMILES | CCR6 antagonist | EBI2 antag | APJ agonist | APJ antag | CXCR6 inh | EBI2 conf | EBI2 agonist | bGal counter
COc1cccc(NC(=O)Cn2c3ccccc3c3nc4n(c(=O)c32)CCCS4)c1 | 11.0 | 82.6* | -0.2 | 5.6 | 0.2 | 49.9 | 1.0 | 3.6
O=C(NCCc1ccc(Cl)cc1)c1ccc(CS(=O)Cc2ccc(Cl)cc2)o1 (stereo not given) | 6.0 | 67.9* | 0.3 | 3.1 | -6.4 | 54.2* | -1.7 | -8.2
COc1ccccc1-c1cc(C(=O)N2CCN(S(=O)(=O)c3ccc(C)cc3)CC2)[nH]n1 | 7.1 | 61.5* | 1.2 | -12.6 | 1.2 | 41.3 | 3.1 | -20.2
CCCCCCn1c(N2CCN(c3cccc(Cl)c3)CC2)nc2c1c(=O)[nH]c(=O)n2C | 10.3 | 36.5* | -2.8 | 17.9 | 10.7 | 18.6 | 0.4 | 5.2
C[C@@H]1CN([C@H](C)CO)C(=O)c2c(c3ccccc3n2C)-c2ccccc2CO[C@H]1CN(C)Cc1ccc(Oc2ccccc2)cc1 | · | 7.1 | · | · | 3.4 | · | · | ·
Cc1noc(C)c1Cn1c(C)c(C(=O)NCc2ccc3c(c2)OCCO3)sc1=O | · | -4.1 | · | · | 4.0 | · | · | ·
C=CCn1c(=O)c2ccc(C(=O)NCc3ccccc3)cc2n(Cc2cccc(Cl)c2)c1=O | 26.4 | 54.9* | -3.9 | -3.2 | 11.5 | 44.6 | 1.9 | 2.5
Cc1cc(C(=O)N2CCCC2(C)C(=O)NCC(C)C)nn1C(C)(C)C (stereo not given) | · | -1.7 | · | · | 2.0 | · | · | ·
O=C(O)CCCCCN1C(=O)/C(=C/c2cn(-c3ccccc3)nc2-c2cccs2)SC1=S | 12.9 | 22.7 | · | · | 16.1 | · | · | ·
COc1ccc([C@H]2C[C@H](O)[C@@H](n3cc(COC(=O)c4ccccc4)nn3)CN2C(=O)C2CCCCC2)cc1 | · | -0.8 | · | · | 0.8 | · | · | ·
CC1(C(=O)NS(=O)(=O)C2CC2)CCCN(C(=O)c2cccc(OC(F)(F)F)c2)C1 (stereo not given) | · | -1.9 | · | · | -3.0 | · | · | ·
CCc1ccc(NC(=S)Nc2cccc(OC)c2)cc1 | 6.2 | 49.8* | -4.8 | -4.8 | 9.0 | 20.9 | 2.2 | 3.7
O=C(N/N=C/c1ccncc1)C1CC1(c1ccccc1)c1ccccc1 (stereo not given) | 10.6 | 1.0 | 0.8 | 7.6 | 6.4 | · | · | ·
COc1ccc2[nH]c(C(=O)N3CCC(Cc4ccccc4)CC3)cc2c1 | 3.7 | 83.9* | -0.8 | -9.7 | 1.9 | 51.3* | -1.2 | -11.6
COCc1cn(-c2nc3ccccc3s2)nn1 | · | -6.0 | · | · | -1.7 | · | · | ·
CCc1ccc(NC(=O)c2ccc3c(c2)C(=O)N(CCOC)C3Nc2ccc(CC)cc2)cc1 (stereo not given) | -0.5 | 64.8* | -1.3 | -7.1 | 0.9 | 62.1* | -0.7 | -16.5
CNc1ccc(C(=O)N2CCN(S(=O)(=O)c3ccc4c(c3)OCCCO4)CC2)cc1[N+](=O)[O-] | 17.2 | 47.5* | -2.9 | 29.6 | 6.8 | 29.2 | 1.2 | 7.7
CC(=O)c1nn(-c2ccc(Cl)cc2)cc1C(=O)c1ccccc1 | -3.6 | 45.9* | -3.6 | 4.5 | -11.1 | 25.6 | 0.2 | -13.8
Cc1ccc(/C=C/C(=O)c2c(C)nc3ccccn23)cc1 | -26.8 | 21.4 | 0.6 | 8.9 | 1.4 | · | · | ·
CCCc1nc2ccccc2n1C(C(=O)NC(C)(C)C)C1CC1 (stereo not given) | · | -5.3 | · | · | · | · | · | ·
COC(=O)c1cccc(NC(=O)c2ccc3c(c2)C(=O)N(CC2CCCO2)C3=O)c1 (stereo not given) | 8.5 | 44.0* | 5.0 | 12.0 | 7.3 | 30.7 | 0.3 | -18.9
COc1ccc(N2CC(C(=O)Nc3ccc(S(=O)(=O)N4CCCCC4)cc3)CC2=O)cc1 (stereo not given) | 16.2 | 75.1* | -2.1 | -13.2 | 0.8 | 56.5* | 1.0 | 0.1
O=C(Nc1ccccc1)N1CCC(c2ccccc2)C1 (stereo not given) | -3.0 | 28.9 | -2.2 | 28.4 | 3.1 | · | · | ·
CCCc1nc2ccc(C)cn2c1Cc1ccc(OC)cc1C | · | -0.2 | · | · | 7.6 | · | · | ·
O=C(c1cc2cc(Cl)ccc2[nH]1)N1CCN(c2ccccc2F)CC1 | -10.7 | 85.2* | -1.1 | -8.9 | 0.8 | 73.1* | 0.7 | 7.4
SMILES | CCR6 antagonist | EBI2 antag | APJ agonist | APJ antag | CXCR6 inh | EBI2 conf | EBI2 agonist | bGal counter
Cc1cc(NC(=O)c2ccccc2F)n(-c2nc3ccccc3[nH]2)n1 | 24.3 | -1.2 | -2.3 | 33.0 | 10.6 | · | · | ·
Cc1ccc(N2CC(C(=O)Nc3ccc(S(=O)(=O)NCC4CCCO4)cc3)CC2=O)cc1 (stereo not given) | 22.6 | 50.6* | 2.1 | 6.8 | -3.6 | 29.6 | -0.3 | 1.0
C=CCC(NC(=O)N(C)C)(C(C)=O)C(=O)OC (stereo not given) | · | -1.0 | · | · | · | · | · | ·
COc1ccc(NC(=O)C2(C)CCCN(C(C)C)C2)cc1OC (stereo not given) | · | -9.7 | · | · | -0.6 | · | · | ·
CCc1nc2ccc(C(=O)NCCCn3ccnc3)cn2c1N(C)Cc1nccs1 | · | 4.3 | · | · | -7.3 | · | · | ·
CSc1ccc(CN(C)C(=O)c2cc3ccccc3o2)cc1 | 9.3 | 50.0* | -3.4 | 18.8 | 4.0 | 12.0 | 0.2 | -11.3
Cc1nc(SC(C)C(=O)c2c(N)n(C)c(=O)n(C)c2=O)c2c(C)c(C)sc2n1 (stereo not given) | 0.3 | 46.7* | -1.8 | 5.8 | 5.4 | 51.2* | -1.0 | 6.9
Cc1cc(C)nc(N/N=C/c2ccccc2OCc2ccc(Br)cc2)n1 | -1.4 | -6.0 | -1.4 | 7.9 | 3.1 | · | · | ·
Cc1cccc(C(=O)N2CCN(c3ccc([N+](=O)[O-])c(N4CCOCC4)c3)CC2)c1 | -4.7 | 12.9 | 0.4 | 11.4 | -2.9 | · | · | ·
COc1ccc(C(=O)N2CCC(C(=O)c3c(C)cc(C)cc3C)CC2)cc1 | 14.3 | 71.7* | 0.9 | 1.3 | -1.9 | 41.9 | -0.6 | -8.3
CCOc1cc(CNc2ccc(Br)cc2)cc(Br)c1OCC(=O)NC(C)(C)C | 18.5 | 66.1* | 2.4 | -13.9 | -2.1 | 7.1 | 0.9 | 2.2
N#C/C(=C/c1ccc(N2CCCCC2)o1)c1cccc(F)c1 | 35.1 | 12.5 | 1.0 | 28.7 | 21.0 | · | · | ·
CCOc1ccc2oc(C(=O)Nc3cc(C)ccn3)c(C)c2c1 | 18.1 | 42.6* | -2.4 | 5.6 | -0.6 | 10.4 | -0.7 | -9.6
O=C(COC(=O)/C=C/c1ccc(Cl)cc1)NCCN1C(=O)CSC1=O | 16.5 | 45.9* | -2.5 | 2.8 | -0.2 | 46.4 | 3.5 | 5.8
CC(C)N(C)c1ncnc2c1ncn2[C@H]1CN(Cc2ccc(-c3ccccc3)cc2)C[C@@H](CO)O1 | · | 57.0* | · | · | -9.1 | 46.3 | 0.3 | -12.9
COc1cc(OC)cc(C2=Cc3ccc(OC)cc3C(CC(C)=O)N2c2ccc(-c3cccs3)cc2)c1 (stereo not given) | · | 2.5 | · | · | 3.6 | · | · | ·
